Measurements reported in ChEMBL document CHEMBL5724801, “EUbOPEN Chemogenomics Library - Multiplex” (2024).
Values joined by “and” are separate entries in the source; they are usually repeats but may differ in a detail not shown here. Equal values may be shown once.

Test system: HEK-293T
Assay: Multiplex assay against HEK293T
Format: toxicity, cell-based
Conditions: human
Summary of the method: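 Phenotypes for tubulin, mitochondrial mass and membrane permeability are expressed as per cents of healthy-nucleus cells. Cells were stained live at seeding with Hoechst33342, BioTracker Green Microtubule Cytoskeleton Dye, MitoTracker Red and Annexin V Alexa Fluor 680, then imaged after compound addition on a CQ1 microscope at 37°C and 5% CO2. Machine-learning gating in CellPathfinder separated Hoechst high-intensity objects from normal cells, divided normal cells by nuclear state (healthy, pyknosed, fragmented) and divided pyknosed cells into mitotic or apoptotic.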

[1] = 12 h, 1 µM, compound concentration 1 uM
[2] = 12 h, 10 µM, compound concentration 10 uM
[3] = 24 h, 1 µM, compound concentration 1 uM
[4] = 24 h, 10 µM, compound concentration 10 uM
[5] = 48 h, 1 µM, compound concentration 1 uM
[6] = 48 h, 10 µM, compound concentration 10 uM

SMILES: N#Cc1ccnc(Nc2cc(C3CCN(C4COC4)CC3)cc(N3CCC(F)(F)C3)n2)c1
- Population Apoptotic (%) [1]: 18.37% and 8.2%
- Population Fragmented Nuclei (%) [1]: 1.49% and 2.08%
- Population Healthy Nuclei (%) [1]: 25.74% and 13.19%
- Population Hoechst High Intensity Objects (%) [1]: 0.98% and 0%
- Population Membrane Permeable-Phenotype (%) [1]: 0%
- Population Mitotic Cells (%) [1]: 81.63% and 91.8%
- Population Normal (%) [1]: 99.02% and 100%
- Population Pyknosed Nuclei (%) [1]: 72.77% and 84.72%
- Population Tubulin-Different-Phenotype (%) [1]: 32.69% and 42.11%
- Total Cell Count [1]: 204 and 144
- Population Apoptotic (%) [2]: 23.38% and 27.5%
- Population Fragmented Nuclei (%) [2]: 5.2% and 14.04%
- Population Healthy Nuclei (%) [2]: 20.07% and 15.79%
- Population Hoechst High Intensity Objects (%) [2]: 0.37% and 0.87%
- Population Mitotic Cells (%) [2]: 76.62% and 72.5%
- Population Normal (%) [2]: 99.63% and 99.13%
- Population Pyknosed Nuclei (%) [2]: 74.72% and 70.18%
- Total Cell Count [2]: 270 and 230
- Population Apoptotic (%) [3]: 44.81% and 25.93%
- Population Fragmented Nuclei (%) [3]: 1.81% and 1.57%
- Population Hoechst High Intensity Objects (%) [3]: 0.72% and 0.78%
- Population Membrane Permeable-Phenotype (%) [3]: 2.56% and 0%
- Population Mitochondria Different-Phenotype (%) [3]: 41.88% and 35.29%
- Population Mitotic Cells (%) [3]: 55.19% and 74.07%
- Population Normal (%) [3]: 99.28% and 99.22%
- Population Pyknosed Nuclei (%) [3]: 55.8% and 85.04%
- Population Tubulin-Different-Phenotype (%) [3]: 49.57% and 23.53%
- Total Cell Count [3]: 278 and 128
- Population Apoptotic (%) [4]: 63.77% and 56.46%
- Population Fragmented Nuclei (%) [4]: 4.87% and 13.57%
- Population Healthy Nuclei (%) [4]: 17.6% and 19.91%
- Population Hoechst High Intensity Objects (%) [4]: 0.74% and 0%
- Population Membrane Permeable-Phenotype (%) [4]: 0% and 9.09%
- Population Mitotic Cells (%) [4]: 36.23% and 43.54%
- Population Normal (%) [4]: 99.26% and 100%
- Population Pyknosed Nuclei (%) [4]: 77.53% and 66.52%
- Total Cell Count [4]: 269 and 221
- Population Fragmented Nuclei (%) [5]: 4.08% and 0.7%
- Population Healthy Nuclei (%) [5]: 73.7% and 38.46%
- Population Hoechst High Intensity Objects (%) [5]: 0.23% and 0.69%
- Population Membrane Permeable-Phenotype (%) [5]: 4.31% and 3.64%
- Population Mitochondria Different-Phenotype (%) [5]: 60.62% and 56.36%
- Population Mitotic Cells (%) [5]: 69.39% and 90.8%
- Population Normal (%) [5]: 99.77% and 99.31%
- Population Pyknosed Nuclei (%) [5]: 22.22% and 60.84%
- Population Apoptotic (%) [6]: 88.68% and 82.35%
- Population Fragmented Nuclei (%) [6]: 5.62% and 11.71%
- Population Healthy Nuclei (%) [6]: 14.98% and 13.66%
- Population Hoechst High Intensity Objects (%) [6]: 0.37% and 0.49%
- Population Membrane Permeable-Phenotype (%) [6]: 5% and 3.57%
- Population Mitotic Cells (%) [6]: 11.32% and 17.65%
- Population Normal (%) [6]: 99.63% and 99.51%
- Population Pyknosed Nuclei (%) [6]: 79.4% and 74.63%
- Total Cell Count [6]: 268 and 206

SMILES: O=C(Nc1cc(C(F)(F)F)ccc1N1CCCCC1)c1ccncc1
- Population Apoptotic (%) [1]: 16.06% and 9.24%
- Population Fragmented Nuclei (%) [1]: 3.1% and 6.12%
- Population Hoechst High Intensity Objects (%) [1]: 0%
- Population Membrane Permeable-Phenotype (%) [1]: 0% and 10.53%
- Population Mitochondria Different-Phenotype (%) [1]: 30.11% and 10.53%
- Population Mitotic Cells (%) [1]: 83.94% and 90.76%
- Population Normal (%) [1]: 100%
- Population Pyknosed Nuclei (%) [1]: 42.41% and 80.95%
- Total Cell Count [1]: 323 and 147
- Population Apoptotic (%) [2]: 17.75% and 24.64%
- Population Fragmented Nuclei (%) [2]: 2.03% and 4.49%
- Population Healthy Nuclei (%) [2]: 48.84% and 17.98%
- Population Hoechst High Intensity Objects (%) [2]: 0.29% and 0%
- Population Membrane Permeable-Phenotype (%) [2]: 0% and 3.12%
- Population Mitochondria Different-Phenotype (%) [2]: 41.07% and 18.75%
- Population Mitotic Cells (%) [2]: 82.25% and 75.36%
- Population Normal (%) [2]: 99.71% and 100%
- Population Pyknosed Nuclei (%) [2]: 49.13% and 77.53%
- Population Tubulin-Different-Phenotype (%) [2]: 26.79% and 53.12%
- Total Cell Count [2]: 345 and 178
- Population Apoptotic (%) [3]: 12.5% and 17.7%
- Population Fragmented Nuclei (%) [3]: 1.79% and 1.82%
- Population Healthy Nuclei (%) [3]: 72.45% and 29.7%
- Population Hoechst High Intensity Objects (%) [3]: 0%
- Population Membrane Permeable-Phenotype (%) [3]: 1.48% and 2.04%
- Population Mitochondria Different-Phenotype (%) [3]: 13.33% and 12.24%
- Population Mitotic Cells (%) [3]: 87.5% and 82.3%
- Population Normal (%) [3]: 100%
- Population Pyknosed Nuclei (%) [3]: 25.76% and 68.48%
- Population Tubulin-Different-Phenotype (%) [3]: 11.36% and 12.24%
- Population Apoptotic (%) [4]: 30.61% and 27.07%
- Population Fragmented Nuclei (%) [4]: 1.11% and 2%
- Population Healthy Nuclei (%) [4]: 66.15% and 31.5%
- Population Hoechst High Intensity Objects (%) [4]: 0.22% and 0.5%
- Population Membrane Permeable-Phenotype (%) [4]: 1.68% and 0%
- Population Mitochondria Different-Phenotype (%) [4]: 34.01% and 33.33%
- Population Mitotic Cells (%) [4]: 69.39% and 72.93%
- Population Normal (%) [4]: 99.78% and 99.5%
- Population Pyknosed Nuclei (%) [4]: 32.74% and 66.5%
- Population Tubulin-Different-Phenotype (%) [4]: 39.39% and 14.29%
- Total Cell Count [4]: 450 and 201
- Population Apoptotic (%) [5]: 6.88% and 14.29%
- Population Fragmented Nuclei (%) [5]: 2.64% and 3.08%
- Population Healthy Nuclei (%) [5]: 85.29% and 66.08%
- Population Hoechst High Intensity Objects (%) [5]: 0%
- Population Membrane Permeable-Phenotype (%) [5]: 5.84% and 0.67%
- Population Mitochondria Different-Phenotype (%) [5]: 15.38% and 28.67%
- Population Mitotic Cells (%) [5]: 93.12% and 85.71%
- Population Normal (%) [5]: 100%
- Population Pyknosed Nuclei (%) [5]: 12.07% and 30.84%
- Population Apoptotic (%) [6]: 17.89% and 16.19%
- Population Fragmented Nuclei (%) [6]: 3.13% and 3.08%
- Population Healthy Nuclei (%) [6]: 80.83% and 56.54%
- Population Hoechst High Intensity Objects (%) [6]: 0% and 0.76%
- Population Membrane Permeable-Phenotype (%) [6]: 5.97% and 2.72%
- Population Mitochondria Different-Phenotype (%) [6]: 47.9% and 43.54%
- Population Mitotic Cells (%) [6]: 82.11% and 83.81%
- Population Normal (%) [6]: 100% and 99.24%
- Population Pyknosed Nuclei (%) [6]: 16.04% and 40.38%
- Total Cell Count [6]: 767 and 262
